From ChEMBL document CHEMBL1287724, “Discovery of INCB3344, a potent, selective and orally bioavailable antagonist of human and murine CCR2” (Bioorg Med Chem Lett, 2010)
Values belong to the compound of their own block, whether it stands above or below them.

Legend:
[1] = biological target: C-C chemokine receptor type 2 (Homo sapiens, UniProt P41597); experiment: Displacement of [125I]MCP1 from human CCR2 after 30 mins by gamma counter
[2] = biological target: C-C chemokine receptor type 2 (Mus musculus, UniProt P51683); experiment: Displacement of [125I]MCP1 from mouse CCR2 after 30 mins by gamma counter
[3] = Protein binding in human serum assessed as unbound fraction; assay type: ADME, cell-free; conditions: read-out: PB
[4] = Protein binding in mouse serum assessed as unbound fraction; assay type: ADME, cell-free; conditions: read-out: PB
Mus musculus = experiment: Volume of distribution at steady state in CD-1 mouse at 5 mg/kg, iv; assay type: ADME, organism-based; design: dose 5 mg/kg, route intravenous; conditions: in vivo
Method in brief: (§1)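 CD-1 mice dosed intravenously at 5 mg/kg and orally at 10 mg/kg. Clearance, steady-state volume of distribution and half-life were taken from the iv arm. Cmax and AUC were taken from the po arm. Oral bioavailability was derived from the po and iv exposures.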

[5] = biological target: C-C chemokine receptor type 5 (Mus musculus, UniProt P51682); experiment: Inhibition of mouse CCR5
[6] = Half life in CD-1 mouse at 5 mg/kg, iv; assay type: ADME, organism-based; design: dose 5 mg/kg, route intravenous; conditions: in vivo; method in brief: as §1
[7] = AUC in BALB/c mouse at 10 mg/kg, po; assay type: ADME, organism-based; design: dose 10 mg/kg, route oral; conditions: plasma
[8] = biological target: Voltage-gated inwardly rectifying potassium channel KCNH2 (Homo sapiens, UniProt Q12809)
[9] = biological target: T1, C-C chemokine receptor type 1 (Mus musculus, UniProt P51675); experiment: Inhibition of mouse CCR1
T1 sequence (P51675 whole entry): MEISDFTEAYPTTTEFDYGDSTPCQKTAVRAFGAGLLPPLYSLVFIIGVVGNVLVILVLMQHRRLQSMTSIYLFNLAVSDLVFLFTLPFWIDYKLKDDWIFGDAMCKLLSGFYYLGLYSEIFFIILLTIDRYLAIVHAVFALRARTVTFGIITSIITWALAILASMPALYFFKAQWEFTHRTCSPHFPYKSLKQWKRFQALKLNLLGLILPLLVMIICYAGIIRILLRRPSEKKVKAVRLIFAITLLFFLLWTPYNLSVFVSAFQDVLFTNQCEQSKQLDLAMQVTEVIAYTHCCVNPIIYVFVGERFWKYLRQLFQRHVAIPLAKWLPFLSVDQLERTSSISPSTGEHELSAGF

CCR2 protein = biological target: T2, CCR2 protein (Macaca fascicularis, UniProt Q6Y3N0); experiment: Inhibition of cynomolgus CCR2
T2 sequence (Q6Y3N0 whole entry): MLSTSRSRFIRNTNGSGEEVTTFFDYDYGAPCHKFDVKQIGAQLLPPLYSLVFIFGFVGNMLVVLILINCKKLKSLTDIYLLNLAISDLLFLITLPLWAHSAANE

[10] = Cmax in CD-1 mouse at 10 mg/kg, po; assay type: ADME, organism-based; design: dose 10 mg/kg, route oral; conditions: in vivo; method in brief: as §1
[11] = Oral bioavailability in CD-1 mouse at 10 mg/kg, po; assay type: ADME, organism-based; conditions: in vivo; method in brief: as §1
[12] = biological target: T3, C-C chemokine receptor type 2 (Rattus norvegicus, UniProt O55193); experiment: Inhibition of rat CCR2
T3 sequence (O55193 whole entry): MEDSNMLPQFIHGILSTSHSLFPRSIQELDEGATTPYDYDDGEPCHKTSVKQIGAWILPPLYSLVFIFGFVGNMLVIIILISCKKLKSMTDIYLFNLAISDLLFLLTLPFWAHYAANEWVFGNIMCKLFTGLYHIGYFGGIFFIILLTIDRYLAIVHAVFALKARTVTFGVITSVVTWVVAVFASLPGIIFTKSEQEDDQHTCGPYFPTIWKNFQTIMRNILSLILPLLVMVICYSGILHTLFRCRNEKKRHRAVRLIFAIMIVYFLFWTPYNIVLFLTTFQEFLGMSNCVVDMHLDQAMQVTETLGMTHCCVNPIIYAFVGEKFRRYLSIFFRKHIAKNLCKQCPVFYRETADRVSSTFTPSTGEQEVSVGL

[13] = AUC in CD-1 mouse at 10 mg/kg, po; assay type: ADME, organism-based; design: dose 10 mg/kg, route oral; conditions: plasma; method in brief: as §1
[14] = Clearance in CD-1 mouse at 5 mg/kg, iv; assay type: ADME, organism-based; design: dose 5 mg/kg, route intravenous; conditions: in vivo; method in brief: as §1
[15] = Cmax in BALB/c mouse at 10 mg/kg, po; assay type: ADME, organism-based; design: dose 10 mg/kg, route oral; conditions: in vivo

Chain of C-C chemokine receptor type 2 (Mus musculus, UniProt P51683) (P51683 whole entry): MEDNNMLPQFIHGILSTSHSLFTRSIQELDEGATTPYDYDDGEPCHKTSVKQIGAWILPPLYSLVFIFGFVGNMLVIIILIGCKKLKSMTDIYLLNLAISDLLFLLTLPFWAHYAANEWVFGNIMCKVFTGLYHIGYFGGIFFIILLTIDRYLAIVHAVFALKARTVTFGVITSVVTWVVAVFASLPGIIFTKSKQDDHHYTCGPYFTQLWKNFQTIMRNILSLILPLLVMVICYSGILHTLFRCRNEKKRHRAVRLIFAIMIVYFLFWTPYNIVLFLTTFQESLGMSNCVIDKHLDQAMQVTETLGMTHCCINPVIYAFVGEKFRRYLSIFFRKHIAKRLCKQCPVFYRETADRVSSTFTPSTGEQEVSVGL
Chain of C-C chemokine receptor type 2 (Homo sapiens, UniProt P41597) (P41597 whole entry): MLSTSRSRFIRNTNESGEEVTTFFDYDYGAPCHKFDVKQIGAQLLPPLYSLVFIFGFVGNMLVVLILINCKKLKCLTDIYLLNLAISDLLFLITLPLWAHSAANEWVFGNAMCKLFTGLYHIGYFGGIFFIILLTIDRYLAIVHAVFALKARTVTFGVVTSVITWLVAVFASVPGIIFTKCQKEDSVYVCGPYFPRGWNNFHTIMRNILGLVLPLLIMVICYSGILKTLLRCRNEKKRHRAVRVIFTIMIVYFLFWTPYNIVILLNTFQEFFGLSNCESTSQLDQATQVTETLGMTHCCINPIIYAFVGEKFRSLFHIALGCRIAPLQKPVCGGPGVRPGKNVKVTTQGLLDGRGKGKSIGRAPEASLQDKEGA
Chain of Voltage-gated inwardly rectifying potassium channel KCNH2 (Q12809 whole entry): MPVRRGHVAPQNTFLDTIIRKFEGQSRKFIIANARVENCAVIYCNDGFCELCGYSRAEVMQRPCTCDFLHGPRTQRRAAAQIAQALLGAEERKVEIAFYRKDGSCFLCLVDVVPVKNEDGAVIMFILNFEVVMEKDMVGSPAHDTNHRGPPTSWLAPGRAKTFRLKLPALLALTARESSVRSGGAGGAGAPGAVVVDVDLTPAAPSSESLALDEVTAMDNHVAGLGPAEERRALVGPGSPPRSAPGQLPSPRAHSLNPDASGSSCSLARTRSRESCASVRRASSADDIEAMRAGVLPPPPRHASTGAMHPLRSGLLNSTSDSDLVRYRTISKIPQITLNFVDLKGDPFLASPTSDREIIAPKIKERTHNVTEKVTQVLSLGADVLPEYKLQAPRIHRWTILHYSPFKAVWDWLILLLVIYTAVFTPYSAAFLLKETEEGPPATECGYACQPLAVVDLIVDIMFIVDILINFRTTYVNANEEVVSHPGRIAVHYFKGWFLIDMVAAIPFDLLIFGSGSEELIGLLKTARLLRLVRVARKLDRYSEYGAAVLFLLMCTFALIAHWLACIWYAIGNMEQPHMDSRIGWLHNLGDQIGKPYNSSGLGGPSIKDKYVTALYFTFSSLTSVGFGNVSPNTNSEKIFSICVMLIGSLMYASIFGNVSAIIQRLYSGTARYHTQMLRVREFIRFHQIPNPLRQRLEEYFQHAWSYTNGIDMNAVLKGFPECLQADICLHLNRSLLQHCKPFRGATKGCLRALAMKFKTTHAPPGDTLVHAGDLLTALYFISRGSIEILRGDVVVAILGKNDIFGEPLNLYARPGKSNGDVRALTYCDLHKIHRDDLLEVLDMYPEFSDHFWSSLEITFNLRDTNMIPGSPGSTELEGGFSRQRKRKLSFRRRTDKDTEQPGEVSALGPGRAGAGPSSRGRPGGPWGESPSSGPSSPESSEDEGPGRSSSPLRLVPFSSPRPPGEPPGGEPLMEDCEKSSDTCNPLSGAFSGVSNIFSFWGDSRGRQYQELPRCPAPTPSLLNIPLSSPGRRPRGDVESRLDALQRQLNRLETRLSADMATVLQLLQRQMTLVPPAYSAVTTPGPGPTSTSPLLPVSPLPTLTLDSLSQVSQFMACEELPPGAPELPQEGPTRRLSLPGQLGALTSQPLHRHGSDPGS
Chain of C-C chemokine receptor type 5 (P51682 whole entry): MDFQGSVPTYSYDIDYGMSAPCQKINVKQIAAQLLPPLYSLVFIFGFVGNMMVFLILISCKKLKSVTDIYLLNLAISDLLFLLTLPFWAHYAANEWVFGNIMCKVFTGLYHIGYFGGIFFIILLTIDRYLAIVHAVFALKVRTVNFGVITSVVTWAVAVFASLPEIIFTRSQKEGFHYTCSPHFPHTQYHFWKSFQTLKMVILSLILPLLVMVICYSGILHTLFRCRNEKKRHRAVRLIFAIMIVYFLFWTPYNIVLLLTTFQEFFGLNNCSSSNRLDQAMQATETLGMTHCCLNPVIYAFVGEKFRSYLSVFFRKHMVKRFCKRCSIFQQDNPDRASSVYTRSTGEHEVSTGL

Structure (SMILES): O=C(CNC(=O)c1cccc(C(F)(F)F)c1)N[C@H]1CN([C@H]2CC[C@@H](c3ccccc3)CC2)C[C@@H]1OCc1ccccc1
IC50 [1]: 17 nM | IC50 [2]: 51 nM

Structure (SMILES): O=C(CNC(=O)c1cccc(C(F)(F)F)c1)N[C@H]1CN([C@H]2CC[C@@H](c3ccccc3)C2)C[C@@H]1O
IC50 [1]: 120 nM

Structure (SMILES): O=C(CNC(=O)c1cccc(C(F)(F)F)c1)N[C@H]1CN([C@H]2CC[C@H](c3ccccc3)C2)C[C@@H]1O
IC50 [1]: > 1000 nM

Structure (SMILES): O=C(CNC(=O)c1cccc(C(F)(F)F)c1)N[C@H]1CN([C@H]2CCC[C@@H](c3ccccc3)C2)C[C@@H]1O
IC50 [1]: > 1000 nM

Structure (SMILES): O=C(CNC(=O)c1cccc(C(F)(F)F)c1)N[C@H]1CN([C@H]2CCC[C@H](c3ccccc3)C2)C[C@@H]1O
IC50 [1]: > 1000 nM

Structure (SMILES): O=C(CNC(=O)c1cccc(C(F)(F)F)c1)N[C@H]1CN([C@H]2CC[C@@H](c3ccccc3)CC2)C[C@@H]1O
IC50 [1]: 7.4 nM | fraction unbound [3]: 0.026 | IC50 [2]: 186 nM

Structure (SMILES): O=C(CNC(=O)c1cccc(C(F)(F)F)c1)N[C@H]1CN([C@H]2CC[C@H](c3ccccc3)CC2)C[C@@H]1O
IC50 [1]: > 1000 nM

Structure (SMILES): O=C(CNC(=O)c1cccc(C(F)(F)F)c1)N[C@H]1CN(C2CCN(c3ccccc3)CC2)C[C@@H]1O
IC50 [1]: 649 nM

Structure (SMILES): CCCCO[C@H]1CN([C@H]2CC[C@@H](c3ccccc3)CC2)C[C@@H]1NC(=O)CNC(=O)c1cccc(C(F)(F)F)c1
IC50 [1]: 47 nM | IC50 [2]: 54 nM

Continued, in another order:

IC50 [1]: 2.3 nM | fraction unbound [3]: 0.26 | IC50 [2]: 10 nM | fraction unbound [4]: 0.18
Structure (SMILES): CCO[C@H]1CN([C@H]2CC[C@@](O)(c3ccccc3)CC2)C[C@@H]1NC(=O)CNC(=O)c1cccc(C(F)(F)F)c1

IC50 [1]: 2.3 nM | IC50 [2]: 2.1 nM | fraction unbound [4]: 0.079
Structure (SMILES): CCO[C@H]1CN([C@H]2CC[C@@](O)(c3ccc(C)cc3)CC2)C[C@@H]1NC(=O)CNC(=O)c1cccc(C(F)(F)F)c1

Vdss (Mus musculus): 2.8 L/kg | IC50 [5]: > 3000 nM | half-life [6]: 1 h | AUC [7]: 3.89 µM·h | IC50 [9]: > 1000 nM | IC50 (CCR2 protein): 16 nM | Cmax [10]: 1890 nM | bioavailability [11]: 47% | IC50 [12]: 7.3 nM | AUC [13]: 2.66 µM·h | clearance [14]: 85 mL/min/kg | fraction unbound [3]: 0.24 | fraction unbound [4]: 0.15 | Cmax [15]: 961 nM
Structure (SMILES): CCO[C@H]1CN([C@H]2CC[C@@](O)(c3ccc4c(c3)OCO4)CC2)C[C@@H]1NC(=O)CNC(=O)c1cccc(C(F)(F)F)c1
IC50 [8]: 13000 nM

IC50 [1]: 0.95 nM | fraction unbound [3]: < 0.005 | IC50 [2]: 1.9 nM | fraction unbound [4]: 0.023
Structure (SMILES): CCO[C@H]1CN([C@H]2CC[C@@H](c3ccccc3)CC2)C[C@@H]1NC(=O)CNC(=O)c1cccc(C(F)(F)F)c1

IC50 [1]: 2.9 nM | IC50 [2]: 1.9 nM
Structure (SMILES): CCCO[C@H]1CN([C@H]2CC[C@@H](c3ccccc3)CC2)C[C@@H]1NC(=O)CNC(=O)c1cccc(C(F)(F)F)c1
